ChEMBL document CHEMBL1155010, “Synthesis and biological evaluation of substituted [18F]imidazo[1,2-a]pyridines and [18F]pyrazolo[1,5-a]pyrimidines for the study of the peripheral benzodiazepine receptor using positron emission tomography” (J Med Chem, 2008)

Tests used:
[1] = Lipophilicity, log p at pH 7.5; format: physicochemical; details: buffer
How it was run: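 RP-HPLC on a C18 column with methanol/0.1 M phosphate buffer pH 7.5 (60/40) at 1 mL/min. Samples were dissolved in methanol. log P7.5 was estimated by comparing retention time with that of reference compounds of known log P.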

[2] = Displacement of [3H]flumazenil from central benzodiazepine receptor in rat brain cortex membrane; format: cell membranes
How it was run: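 Rat brain cortex membranes (100-150 µg protein) were incubated in triplicate at 25 °C for 45 min with [3H]flumazenil (2 nM) and 7 ligand concentrations (10^-10 to 10^-5 M). Nonspecific binding was set with flumazenil 20 µM. Assays were filtered, washed with ice-cold Tris/HCl pH 7.4 and counted. Ki was derived from IC50 by Cheng-Prusoff.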

Adrenal [3] = test: Biodistribution in Sprague-Dawley rat adrenals assessed per gram of tissue at 1 MBq, iv after 0.25 hrs; format: ADME, organism-based, Adrenal tissue; details: in vivo
How it was run: (§1)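 Male SD rats aged 8-10 weeks got 1 MBq [18F]tracer by tail vein in 0.1 mL. Groups of n = 4 were killed (CO2, then cervical fracture) at 0.25, 0.5, 1 and 4 h. Organs were weighed and gamma counted against a diluted standard of the injectate. Results are %ID per gram wet tissue, mean with standard deviation.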

Spleen [4] = test: Biodistribution in Sprague-Dawley rat spleen assessed per gram of tissue at 1 MBq, iv after 1 hr; format: ADME, organism-based; details: in vivo; how it was run: as §1
Liver [5] = test: Biodistribution in Sprague-Dawley rat liver assessed per gram of tissue at 1 MBq, iv after 1 hr; format: ADME, organism-based; details: in vivo; how it was run: as §1
Kidney [6] = test: Biodistribution in Sprague-Dawley rat kidney assessed per gram of tissue at 1 MBq, iv after 1 hr; format: ADME, organism-based; details: in vivo; how it was run: as §1
Spleen [7] = test: Biodistribution in Sprague-Dawley rat spleen assessed per gram of tissue at 1 MBq, iv after 0.5 hrs; format: ADME, organism-based; details: in vivo; how it was run: as §1
[8] = Biodistribution in Sprague-Dawley rat testis assessed per gram of tissue at 1 MBq, iv after 4 hrs; format: ADME, organism-based; details: in vivo; how it was run: as §1
Heart [9] = test: Biodistribution in Sprague-Dawley rat heart assessed per gram of tissue at 1 MBq, iv after 0.5 hrs; format: ADME, organism-based; details: in vivo; how it was run: as §1
Blood [10] = test: Biodistribution in Sprague-Dawley rat blood at 1 MBq, iv after 0.25 hrs; format: ADME, organism-based; details: in vivo; how it was run: as §1
Kidney [11] = test: Biodistribution in Sprague-Dawley rat kidney assessed per gram of tissue at 1 MBq, iv after 0.25 hrs; format: ADME, organism-based; details: in vivo; how it was run: as §1
Heart [12] = test: Biodistribution in Sprague-Dawley rat heart assessed per gram of tissue at 1 MBq, iv after 0.25 hrs; format: ADME, organism-based; details: in vivo; how it was run: as §1
[13] = Biodistribution in Sprague-Dawley rat testis assessed per gram of tissue at 1 MBq, iv after 1 hr; format: ADME, organism-based; details: in vivo; how it was run: as §1
[14] = Metabolic stability in Sprague-Dawley rat frontal cortex assessed as drug remaining at 30 MBq after 4 hrs by Radio-HPLC analysis; format: ADME, tissue-based; details: read-out: Stability
How it was run: (§2)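 Rats received 30 MBq tracer and were sampled at 0.25, 0.5, 1 and 4 h. Plasma was diluted with water containing unlabeled carrier and KF and injected directly. Frontal cortex or olfactory bulb was sonicated in acetonitrile/water 1:1 with carrier and KF, centrifuged, and the supernatant diluted. Radio-HPLC used a precolumn switched to C18 with a CH3CN/0.05 M sodium acetate pH 5.5 gradient. Result is % parent remaining.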

Blood [15] = test: Biodistribution in Sprague-Dawley rat blood at 1 MBq, iv after 1 hr; format: ADME, organism-based; details: in vivo
How it was run: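 Male SD rats, 8-10 weeks old, given 1 MBq [18F]radiotracer by tail-vein injection in 0.1 mL. Groups of 4 killed (CO2, then cervical fracture) at 0.25, 0.5, 1 and 4 h post-injection. Tissues weighed and gamma-counted against a diluted standard of the injected solution. Activity expressed as %ID per gram wet tissue.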

Femur [16] = test: Biodistribution in Sprague-Dawley rat femur at 1 MBq, iv after 0.25 hrs; format: ADME, organism-based; details: in vivo; how it was run: as §1
Spleen [17] = test: Biodistribution in Sprague-Dawley rat spleen assessed per gram of tissue at 1 MBq, iv after 4 hrs; format: ADME, organism-based; details: in vivo; how it was run: as §1
Kidney [18] = test: Biodistribution in Sprague-Dawley rat kidney assessed per gram of tissue at 1 MBq, iv after 4 hrs; format: ADME, organism-based; details: in vivo; how it was run: as §1
Adrenal [19] = test: Biodistribution in Sprague-Dawley rat adrenals assessed per gram of tissue at 1 MBq, iv after 0.5 hrs; format: ADME, organism-based, Adrenal tissue; details: in vivo; how it was run: as §1
Adrenal [20] = test: Biodistribution in Sprague-Dawley rat adrenals assessed per gram of tissue at 1 MBq, iv after 4 hrs; format: ADME, organism-based, Adrenal tissue; details: in vivo; how it was run: as §1
Adrenal [21] = test: Biodistribution in Sprague-Dawley rat adrenals assessed per gram of tissue at 1 MBq, iv after 1 hr; format: ADME, organism-based, Adrenal tissue; details: in vivo; how it was run: as §1
[22] = Biodistribution in Sprague-Dawley rat testis assessed per gram of tissue at 1 MBq, iv after 0.25 hrs; format: ADME, organism-based; details: in vivo; how it was run: as §1
[23] = Biodistribution in Sprague-Dawley rat testis assessed per gram of tissue at 1 MBq, iv after 0.5 hrs; format: ADME, organism-based; details: in vivo; how it was run: as §1
Heart [24] = test: Biodistribution in Sprague-Dawley rat heart assessed per gram of tissue at 1 MBq, iv after 1 hr; format: ADME, organism-based; details: in vivo; how it was run: as §1
Lung [25] = test: Biodistribution in Sprague-Dawley rat lungs assessed per gram of tissue at 1 MBq, iv after 0.25 hrs; format: ADME, organism-based; details: in vivo; how it was run: as §1
[26] = Metabolic stability in Sprague-Dawley rat plasma assessed as drug remaining at 30 MBq after 0.25 hrs by Radio-HPLC analysis; format: ADME, cell-free; details: read-out: Stability; how it was run: as §2
Lung [27] = test: Biodistribution in Sprague-Dawley rat lungs assessed per gram of tissue at 1 MBq, iv after 1 hr; format: ADME, organism-based; details: in vivo; how it was run: as §1
[28] = Metabolic stability in Sprague-Dawley rat frontal cortex assessed as drug remaining at 30 MBq after 0.25 hrs by Radio-HPLC analysis; format: ADME, tissue-based; details: read-out: Stability; how it was run: as §2
Lung [29] = test: Biodistribution in Sprague-Dawley rat lungs assessed per gram of tissue at 1 MBq, iv after 0.5 hrs; format: ADME, organism-based; details: in vivo; how it was run: as §1
Liver [30] = test: Biodistribution in Sprague-Dawley rat liver assessed per gram of tissue at 1 MBq, iv after 0.25 hrs; format: ADME, organism-based; details: in vivo; how it was run: as §1
Lung [31] = test: Biodistribution in Sprague-Dawley rat lungs assessed per gram of tissue at 1 MBq, iv after 4 hrs; format: ADME, organism-based; details: in vivo; how it was run: as §1
Spleen [32] = test: Biodistribution in Sprague-Dawley rat spleen assessed per gram of tissue at 1 MBq, iv after 0.25 hrs; format: ADME, organism-based; details: in vivo; how it was run: as §1
Liver [33] = test: Biodistribution in Sprague-Dawley rat liver assessed per gram of tissue at 1 MBq, iv after 0.5 hrs; format: ADME, organism-based; details: in vivo; how it was run: as §1
Kidney [34] = test: Biodistribution in Sprague-Dawley rat kidney assessed per gram of tissue at 1 MBq, iv after 0.5 hrs; format: ADME, organism-based; details: in vivo; how it was run: as §1
Blood [35] = test: Biodistribution in Sprague-Dawley rat blood at 1 MBq, iv after 4 hrs; format: ADME, organism-based; details: in vivo; how it was run: as §1
Femur [36] = test: Biodistribution in Sprague-Dawley rat femur at 1 MBq, iv after 4 hrs; format: ADME, organism-based; details: in vivo; how it was run: as §1
Liver [37] = test: Biodistribution in Sprague-Dawley rat liver assessed per gram of tissue at 1 MBq, iv after 4 hrs; format: ADME, organism-based; details: in vivo; how it was run: as §1
Heart [38] = test: Biodistribution in Sprague-Dawley rat heart assessed per gram of tissue at 1 MBq, iv after 4 hrs; format: ADME, organism-based; details: in vivo; how it was run: as §1
[39] = Ratio of drug level in olfactory bulb to blood in Sprague-Dawley rat at 1 MBq, iv; format: ADME
How it was run: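 Same rat biodistribution as above: 1 MBq iv by tail vein, n = 4 per time point, 0.25-4 h, gamma counting as %ID/g. Ratio is the olfactory bulb radioactivity concentration divided by the blood concentration at each time.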

[40] = Metabolic stability in Sprague-Dawley rat plasma assessed as drug remaining at 30 MBq after 4 hrs by Radio-HPLC analysis; format: ADME, cell-free; details: read-out: Stability; how it was run: as §2
[41] = Metabolic stability in Sprague-Dawley rat olfactory bulb assessed as drug remaining at 30 MBq after 4 hrs by Radio-HPLC analysis; format: ADME, tissue-based; details: read-out: Stability; how it was run: as §2
[42] = Metabolic stability in Sprague-Dawley rat olfactory bulb assessed as drug remaining at 30 MBq after 0.25 hrs by Radio-HPLC analysis; format: ADME, tissue-based; details: read-out: Stability; how it was run: as §2

| logD [1] | Ki [2] [µM] | Drug uptake (Adrenal [3]) [%ID] | Drug uptake (Spleen [4]) [%ID] | Drug uptake (Liver [5]) [%ID] | Drug uptake (Kidney [6]) [%ID] | Drug uptake (Spleen [7]) [%ID] | Drug uptake [8] [%ID] | Drug uptake (Heart [9]) [%ID] | Drug uptake (Kidney [11]) [%ID] | Drug uptake (Heart [12]) [%ID] | Drug uptake [13] [%ID] | remaining at 4 h [14] [%] | Drug uptake (Blood [15]) [% ID/g] | Drug uptake (Femur [16]) [% ID/g] | Drug uptake (Spleen [17]) [%ID] | Drug uptake (Kidney [18]) [%ID] | Drug uptake (Adrenal [19]) [%ID] | Drug uptake (Adrenal [20]) [%ID] | Drug uptake (Adrenal [21]) [%ID] | SMILES | further results |
| --- | --- | --- | --- | --- | --- | --- | --- | --- | --- | --- | --- | --- | --- | --- | --- | --- | --- | --- | --- | --- | --- |
| 3.2 | > 5 |  |  |  |  |  |  |  |  |  |  |  |  |  |  |  |  |  |  | CCN(CC)C(=O)Cc1c(-c2ccc(OCCCF)cc2)nn2c(C)cc(C)nc12 |  |
|  |  | 8 | 5.1 | 0.69 | 4.7 | 5.5 | 0.43 | 9 | 5.5 | 9 | 0.32 | 30 | 0.1 | 0.6 | 3.6 | 3.2 | 7.9 | 12.2 | 11 | CCN(CC)C(=O)Cc1c(-c2ccc(OCCC[18F])cc2)nn2c(C)cc(C)nc12 | Drug uptake (Blood [10]): 0.3 % ID/g; Drug uptake [22]: 0.27 %ID; Drug uptake [23]: 0.28 %ID; Drug uptake (Heart [24]): 8.7 %ID; Drug uptake (Lung [25]): 20 %ID; remaining at 0.25 h [26]: 10%; Drug uptake (Lung [27]): 7.1 %ID; remaining at 0.25 h [28]: 55%; Drug uptake (Lung [29]): 12.4 %ID; Drug uptake (Liver [30]): 1.08 %ID; Drug uptake (Lung [31]): 3.3 %ID; Drug uptake (Spleen [32]): 5.5 %ID; Drug uptake (Liver [33]): 0.98 %ID; Drug uptake (Kidney [34]): 4.9 %ID; Drug uptake (Blood [35]): 0.1 % ID/g; Drug uptake (Femur [36]): 2.2 % ID/g; Drug uptake (Liver [37]): 0.38 %ID; Drug uptake (Heart [38]): 5.8 %ID |
|  |  | 5.6 | 4.5 | 0.4 | 3.5 | 4.7 | 0.35 | 5.6 | 3.8 | 5.8 | 0.27 | 10 | 0.1 | 0.4 | 3.9 | 2.4 | 6.6 | 9.7 | 7.8 | CCN(CC)C(=O)Cc1c(-c2ccc(OCC[18F])cc2)nn2c(C)cc(C)nc12 [DPA-714 F-18] | Kp [39]: 2; remaining at 4 h [40]: < 1%; Drug uptake [22]: 0.18 %ID; Drug uptake [23]: 0.21 %ID; remaining at 4 h [41]: 40%; Drug uptake (Heart [24]): 6.4 %ID; Drug uptake (Lung [25]): 14.6 %ID; Drug uptake (Lung [27]): 5.7 %ID; remaining at 0.25 h [28]: 55%; Drug uptake (Lung [29]): 8.8 %ID; Drug uptake (Liver [30]): 0.63 %ID; Drug uptake (Lung [31]): 2.8 %ID; remaining at 0.25 h [42]: 80%; Drug uptake (Spleen [32]): 4.6 %ID; Drug uptake (Liver [33]): 0.54 %ID; Drug uptake (Kidney [34]): 3.6 %ID; Drug uptake (Femur [36]): 0.7 % ID/g; Drug uptake (Liver [37]): 0.29 %ID; Drug uptake (Heart [38]): 4.3 %ID |
| 2.5 | > 5 |  |  |  |  |  |  |  |  |  |  |  |  |  |  |  |  |  |  | CCN(CC)C(=O)Cc1c(-c2ccc(OCCF)cc2)nn2c(C)cc(C)nc12 [DPA-714] |  |
